Data set [1] concerns Trichomonas vaginalis. Kind of data set: Antiparasitic activity against metronidazole sensitive Trichomonas vaginalis ATCC 33592 after 48 hrs by trypan blue exclusion assay. To be noted: ATCC 33592, 48 h. In kind it is functional.
Data set [2] has as its system Trichomonas vaginalis. The data set can be described thus: Antiparasitic activity against metronidazole resistant Trichomonas vaginalis ATCC 50143 after 48 hrs by trypan blue exclusion assay. It counts as functional. To be noted: ATCC 50143, 48 h. Summed up: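 T. vaginalis trophozoites ([…]), log phase, grown in TYM with 10% FCS, vitamin mix and penicillin/streptomycin at 37 °C. Test agents from DMSO stocks serially diluted in TYM; DMSO/TYM vehicle controls. Anaerobic incubation at 37 °C with microscopic viability checks from 3 to 48 h by trypan blue exclusion. MIC is the lowest concentration killing all cells by 48 h. Repeated three times.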

Data set [3] is described as follows: Cytotoxicity against human HeLa cells after 24 hrs by MTT assay. It counts as toxicity, cell-based. Summed up: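 HeLa cells seeded at 2 × 10⁴ per well in DMEM with 10% FCS, in triplicate, and held 24 h at 37 °C in 5% CO₂. Exposed to compound dilutions for 24 h; controls received 0.05% DMSO. MTT in PBS pH 7.4 added, formazan dissolved in DMSO, OD540 read. IC50 taken as the concentration killing 50% of cells.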

A short description of data set [4]: Selectivity index, ratio of IC50 for human HeLa cells to MIC for metronidazole sensitive Trichomonas vaginalis ATCC 33592. It counts as toxicity, cell-based. As to conditions: read-out: Selectivity Index. The method, boiled down:
(§1)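 SI is HeLa IC50 divided by parasite MIC. HeLa cells seeded at 2 × 10⁴/well in triplicate in DMEM with 10% FCS, 24 h at 37 °C in 5% CO2. Medium then replaced with compound dilutions (0.05% DMSO controls) for 24 h. Viability by MTT read at OD540; IC50 is the concentration killing 50% of cells. MIC from 48 h trypan blue parasite killing in TYM.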

A short description of data set [5]: Selectivity index, ratio of IC50 for human HeLa cells to MIC for metronidazole resistant Trichomonas vaginalis ATCC 50143. In kind it is toxicity, cell-based. As to conditions: read-out: Selectivity Index. Summed up:
as §1

For data set [6], the system named is Trichomonas vaginalis. Kind of data set: Potency index, ratio of metronidazole MIC to compound MIC for metronidazole sensitive Trichomonas vaginalis ATCC 33592. In kind it is functional.
For data set [7], the system named is Trichomonas vaginalis. Kind of data set: Potency index, ratio of metronidazole MIC to compound MIC for metronidazole resistant Trichomonas vaginalis ATCC 50143. It counts as functional.
For data set [8], the system named is Trichomonas vaginalis. Kind of data set: Antiparasitic activity against Trichomonas vaginalis in po dosed mouse assessed as size of abscess at 50 mg/kg, po administered daily for 7 days measured 7 days post last dose (reference value: 113 mm'2). It counts as functional. The method, boiled down: (§2)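 Six-week-old mice inoculated subcutaneously in the left hind flank with 50 µL of 2 × 10⁶ saline-washed trophozoites/mL grown in TYM. Abscess confirmed by palpation at day 7 and by fine-needle biopsy. Oral dosing in gum acacia at 50 or 100 mg/kg daily; controls received vehicle. Abscess size measured longitudinally each day and area calculated; n = 3 per group.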

For data set [9], the system named is Trichomonas vaginalis. The data set can be described thus: Antiparasitic activity against Trichomonas vaginalis in po dosed mouse assessed as size of abscess at 100 mg/kg, po administered daily for 7 days measured 7 days post last dose (reference value: 113 mm'2). In kind it is functional. Summed up: as §2
Data set [10] in a line: Cmax in Sprague Dawley rat at 50 mg/kg, po. In kind it is ADME, organism-based. Also noted: dose 50 mg/kg, route oral. To be noted: in vivo. The method, boiled down:
(§3)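 Overnight-fasted (12–16 h) rats, n = 4 per time point, given a single oral dose of 50 mg/kg as a 12.5 mg/mL suspension in 1% w/v gum acacia and water. Blood sampled at set times up to 24 h; serum stored at −80 °C. Analysis by LC-MS/MS in positive-ion MRM mode with phenacetin as internal standard; parameters derived by non-compartmental analysis. Values are means of four rats.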

The nature of data set [11]: Tmax in Sprague Dawley rat at 50 mg/kg, po. To be noted: in vivo. In kind it is ADME, organism-based. The method, boiled down:
as §3

A short description of data set [12]: Volume of distribution at steady state in Sprague Dawley rat at 50 mg/kg, po. It counts as ADME, organism-based. To be noted: in vivo. Summed up:
as §3

Data set [13] can be described thus: AUClast in Sprague Dawley rat at 50 mg/kg, po. In kind it is ADME, organism-based. As to conditions: in vivo. Also noted: dose 50 mg/kg, route oral, time 0 - last. Summed up:
as §3

A short description of data set [14]: Half life in Sprague Dawley rat at 50 mg/kg, po. It counts as ADME, organism-based. To be noted: in vivo. Summed up: as §3
Data set [15] can be described thus: Clearance in Sprague Dawley rat at 50 mg/kg, po. As to conditions: in vivo. In kind it is ADME, organism-based. The method, boiled down:
as §3

Data set [16] relates to Trichomonas vaginalis. The data set can be described thus: Antiparasitic activity against Trichomonas vaginalis in po dosed mouse assessed as size of abscess at 50 mg/kg, po administered daily for 5 days measured 5 days post last dose (reference value: 120 mm'2). It counts as functional. Summed up:
as §2

Data set [17] concerns Trichomonas vaginalis. Kind of data set: Antiparasitic activity against Trichomonas vaginalis in po dosed mouse assessed as size of abscess at 100 mg/kg, po administered daily for 5 days measured 5 days post last dose (reference value: 120 mm'2). In kind it is functional. Summed up:
as §2

Data set [18] has as its system Trichomonas vaginalis. The data set can be described thus: Antiparasitic activity against Trichomonas vaginalis assessed as decrease in parasite free thiol levels at MIC after 24 hrs by fluorometric thiol detector-based fluorescence microscopic method. It counts as functional. Summed up: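 Cells pelleted (700 × g, 10 min, 4 °C), washed 2–3 times in PBS, then stained 5 min in the dark with fluorometric thiol detector (pre-diluted 100×). Imaged by epifluorescence microscopy, UV-1A filter, with equal exposure times for all samples.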

Each structure is given as a SMILES string. ≈ marks a conversion by molar mass, not a printed value. Calls of active or inactive are those of the source.

Regarding `Cc1ncc([N+](=O)[O-])n1CC(O)CSC(=S)N1CCN(C(=O)OC(C)(C)C)CC1` (racemic), the MIC came to 17.6 µM (≈ 7.82 µg/mL) in data set [1] and 70.2 µM (≈ 31.3 µg/mL) in data set [2]. Moreover, in data set [3], the IC50 at 24 h is 689 µM. In addition, the selectivity ratio was 39 in data set [4] and 9 in data set [5]. Moreover, the figures for the Ratio entry in [6] and in [7] were “<=2.4” and “<=12.7”, respectively.

On to `Cc1ncc([N+](=O)[O-])n1CC(O)CSC(=S)N1CCC(Cc2ccccc2)CC1` (racemic), for which the MIC turned out to be 14.4 µM (≈ 6.26 µg/mL) in [1] and 28.8 µM (≈ 12.5 µg/mL) in data set [2]. Besides, the IC50 at 24 h in data set [3] came out at 1320 µM. In addition, the selectivity ratio in data set [4] turned out to be 91; in [5], 45. In addition, the Ratio entry was “<=2.4” in [6] and 2.5 - 12.6 in data set [7].

In the case of `CCCCN1CCN(C(=S)SCC(O)Cn2c([N+](=O)[O-])cnc2C)CC1` (racemic), the MIC in [1] came to 15.6 µM (≈ 6.26 µg/mL); in data set [2] it was 31.2 µM (≈ 12.5 µg/mL). In data set [3], half-maximal inhibition (IC50 at 24 h) required 1910 µM. The figures for the selectivity ratio in data set [4] and in [5] were 122 and 61, respectively. Further, the figures for the Ratio result in [6] and in data set [7] were “<=2.4” and “<=12.7”, respectively.

For the compound `Cc1ncc([N+](=O)[O-])n1CC(O)CSC(=S)N1CCN(c2ccccc2)CC1` (racemic), the figures for the MIC in [1] and in [2] were 8.55 µM (≈ 3.6 µg/mL) and 37.1 µM (≈ 15.6 µg/mL), respectively. In addition, the IC50 at 24 h in [3] was more than 5000 µM. The selectivity ratio is more than 584 in data set [4] and more than 135 in [5]. The Activity is 1.55 mm2 in data set [8], 0.785 mm2 in [9], 1 - 5 mm2 in [16] and 1 - 5 mm2 in data set [17]. The same compound came in with a Cmax in data set [10] of 35.2 ng/mL. Further, the Tmax in [11] was found to be 4 h. The Vdss in data set [12] was 80.6 L/kg. Besides, in data set [13], the AUClast is 149.1 ng·h/mL. In data set [14], this compound showed a half-life of 5 h. Further, the CL in data set [15] was 272 mL/min/kg. The Ratio was 2.4 in data set [6] and “<=12.7” in data set [7]. Moreover, the outcome in data set [18] was Active.

With `CCN1CCN(CC(O)Cn2c([N+](=O)[O-])cnc2C)CC1` (racemic), the MIC in data set [1] is 12.1 µM (≈ 3.6 µg/mL); in data set [2], 105 µM (≈ 31.3 µg/mL). The compound also came in with an IC50 at 24 h in data set [3] of 4940 µM. Moreover, the selectivity ratio is 407 in data set [4] and 47 in data set [5]. For the same compound, the Ratio result in data set [6] is “<=2.4”; in [7], “<=12.7”.

As to `Cc1ncc([N+](=O)[O-])n1CC(O)CN1CCN(c2ccccn2)CC1` (racemic), the MIC was 18.1 µM (≈ 6.26 µg/mL) in data set [1] and 72.2 µM (≈ 25 µg/mL) in data set [2]. Also, inhibition in data set [3] was half-maximal at 1830 µM (IC50 at 24 h). The selectivity ratio was 101 in data set [4] and 25 in data set [5]. For the same compound, the Ratio result in data set [6] is on record as “<=2.4”; in [7], “<=12.7”.

On to `Cc1ncc([N+](=O)[O-])n1CC(O)CSC(=S)N1CCCC(C)C1` (racemic), for which the values for the MIC in [1] and in data set [2] were 17.4 µM (≈ 6.26 µg/mL) and 69.8 µM (≈ 25 µg/mL), respectively. Also, in data set [3], the IC50 at 24 h is 609 µM. Further, the selectivity ratio was found to be 35 in [4] and 8 in [5]. For the same compound, the Ratio result in [6] is reported as “<=2.4”; in [7], 2.5 - 12.6.

Regarding `Cc1ncc([N+](=O)[O-])n1CC(O)CN1CCN(c2cccc(Cl)c2Cl)CC1` (racemic), the minimum inhibitory concentration (MIC) in data set [1] was determined as 18.9 µM (≈ 7.81 µg/mL); in data set [2] it was 151 µM (≈ 62.5 µg/mL). Moreover, in [3], the IC50 at 24 h is more than 5000 µM. Moreover, the selectivity ratio was more than 265 in [4] and more than 33 in data set [5]. Moreover, the Ratio result is given as “<=2.4” in [6] and “<=12.7” in [7].

On to `Cc1ncc([N+](=O)[O-])n1CC(O)CSC(=S)N1CCC(C)CC1` (racemic), for which the MIC in data set [1] was 17.4 µM (≈ 6.26 µg/mL); in [2] it was 69.8 µM (≈ 25 µg/mL). It took 1820 µM to reach half-maximal inhibition in data set [3] (IC50 at 24 h). Moreover, the selectivity ratio in data set [4] stood at 104; in data set [5], 26. Further, the Ratio result in data set [6] is on record as “<=2.4”; in data set [7], 2.5 - 12.6.

Take `Cc1ncc([N+](=O)[O-])n1CC(O)Cn1ccnn1` (racemic): the MIC amounted to 12.4 µM (≈ 3.12 µg/mL) in data set [1] and 99.2 µM (≈ 25 µg/mL) in [2]. The same compound had an IC50 at 24 h in [3] of more than 5000 µM. Further, the selectivity ratio is more than 416 in [4] and more than 50 in data set [5]. Besides, the figures for the Ratio result in data set [6] and in data set [7] were “<=2.4” and “<=12.7”, respectively.

As to `Cc1ncc([N+](=O)[O-])n1CCO` [METRONIDAZOLE], the MIC stood at 21.1 µM (≈ 3.6 µg/mL) in [1] and 365 µM (≈ 62.6 µg/mL) in data set [2]. In [3], this compound had a half-maximal inhibitory concentration (IC50) at 24 h of more than 5000 µM. Further, the selectivity ratio was more than 238 in [4] and more than 13 in data set [5]. Further, the results for the Activity in data set [8] and in [16] were 1.57 mm2 and 1 - 5 mm2, respectively.

A word on the MIC: it is the smallest concentration in the dilution series that meets the test's criterion for growth inhibition. Low readings indicate a more susceptible organism, high ones a less susceptible organism. A word on the IC50: it is the concentration that inhibits the measured activity by half. Lower therefore signals higher potency. In general, Cmax refers to the peak of the concentration-time curve. For orientation: Tmax means the time at which the peak concentration occurs. The half-life is how long it takes for the measured level to halve.

Source of the values: ChEMBL document CHEMBL3875170, “2-Methyl-4/5-nitroimidazole derivatives potentiated against sexually transmitted Trichomonas: Design, synthesis, biology and 3D-QSAR study” (Eur J Med Chem, 2016).
